IC50, K aff and T/C data for 15 molecules are collected here from ChEMBL document CHEMBL1124035, “1-Amino-substituted 4-methyl-5H-pyrido[4,3-b]indoles (gamma-carbolines) as tricyclic analogues of ellipticines: a new class of antineoplastic agents” (1988).

Calls of active or inactive are those of the source. No cut-off for these calls is given here.

The test system of experiment [1] is L1210. Kind of experiment: Ability to reduce the cell count to 50% in L1210 culture cells. Format: functional. Conditions: Mus musculus, read-out: ID50 (the source's name). The method in brief: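 L1210 cells in exponential growth in RPMI 1640 with 2 mM glutamine, penicillin/streptomycin and 10% FCS, 37 °C, 5% CO2. Drugs dissolved in distilled water were added to cells at 0.8 × 10^5 cells/mL for 48 h, then cells were counted. ID50 is the concentration halving cell proliferation versus controls, from regression of dose-response data; mean of two independent experiments.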

Experiment [2] relates to Calf thymus DNA. Kind of experiment: Apparent DNA affinity constant. The experiment is classed as nucleic-acid assay. The settings on record: Bos taurus. The method in brief:
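Apparent DNA affinity constant was measured by competition with ethidium bromide. Buffer was 20 mM Na2HPO4/NaH2PO4, 0.1 M NaCl, 1 mM EDTA, pH 7.4, with calf thymus DNA at 10 μg/mL. Values are given in 10^6 M⁻¹.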

For experiment [3], the system named is Mus musculus. Kind of experiment: Antitumor activity against P388 leukemia in mice at a dose of 80 mg/kg administered intraperitoneally for 5 days. The experiment is classed as functional, organism-based. Further details: dose 80 mg/kg. The method in brief: (§1)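 CDF1 hybrid male or female mice, 10 per group, were inoculated ip on day 0 with 10^6 viable P388 leukemia cells. Drug in distilled water was given ip (0.1 mL/10 g body weight) daily on days 1-5, with vehicle, 5-fluorouracil and BD 84 controls given the same way. T/C = median survival of treated/controls × 100; T/C > 128% counted as significant.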

Experiment [4] deals with Mus musculus. Kind of experiment: Antitumor activity against P388 leukemia in mice at a dose of 40 mg/kg administered intraperitoneally for 5 days. The experiment is classed as functional. The method in brief:
as §1

Experiment [5] deals with Mus musculus. The experiment is described as follows: Antitumor activity against P388 leukemia in mice at a dose of 20 mg/kg administered intraperitoneally for 5 days. The experiment is classed as functional. Conditions: route intraperitoneal. The method in brief: (§2)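 CDF1 hybrid male or female mice, 10 per group, were inoculated ip with 10^6 viable P388 cells on day 0. Drugs in distilled water were given ip (0.1 mL/10 g body weight) daily D1-5. Vehicle, 5-fluorouracil and BD 84 were given the same way. T/C = median survival day of treated / controls × 100; T/C > 128% was significant; cures counted at D60.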

The subject of experiment [6] is Mus musculus. Kind of experiment: Antitumor activity against P388 leukemia in mice at a dose of 5 mg/kg administered intraperitoneally for 5 days. The experiment is classed as functional. The procedure, abridged: as §1
For experiment [7], the system named is Mus musculus. The experiment is described as follows: Antitumor activity against P388 leukemia in mice at a dose of 10 mg/kg administered intraperitoneally for 5 days. The experiment is classed as functional. The method in brief: as §2
Experiment [8] deals with Mus musculus. The experiment is described as follows: Antitumor activity against P388 leukemia in mice at a dose of 50 mg/kg administered intraperitoneally for 5 days; […]. The experiment is classed as functional. Conditions: route intraperitoneal. The procedure, abridged: as §1
Experiment [9] deals with Mus musculus. Kind of experiment: Antitumor activity against P388 leukemia in mice at a dose of 50 mg/kg administered intraperitoneally for 5 days. The arrangement: dose 50 mg/kg. Format: functional, organism-based. The procedure, abridged:
as §1

The subject of experiment [10] is Mus musculus. Kind of experiment: Antitumor activity against P388 leukemia in mice at a dose of 40 mg/kg administered intraperitoneally. Format: functional, organism-based. Further details: dose 40 mg/kg.
Experiment [11] deals with Mus musculus. The experiment is described as follows: Antitumor activity against P388 leukemia in intraperitoneally for 5 days. Format: functional. The procedure, abridged: as §2
Experiment [12] deals with Mus musculus. Kind of experiment: Antitumor activity against P388 leukemia in mice at a dose of 24 mg/kg administered intraperitoneally for 5 days. The settings on record: route intraperitoneal. Format: functional. The method in brief:
as §1

Experiment [13] relates to Mus musculus. The experiment is described as follows: Antitumor activity against P388 leukemia in mice at a dose of 12 mg/kg administered intraperitoneally for 5 days. The experiment is classed as functional. Conditions: route intraperitoneal. The procedure, abridged:
as §2

Experiment [14] has as its system Mus musculus. The experiment is described as follows: Antitumor activity against P388 leukemia in mice at a dose of 6 mg/kg administered intraperitoneally for 5 days. The experiment is classed as functional. Conditions: route intraperitoneal. The procedure, abridged: as §1

The term T/C denotes the ratio of treated to control.

For the molecule `CCN(CC)CCNc1ncc(C)c2c1c1cc(OC)ccc1n2C`, the IC50 in experiment [1] was found to be 1.2 µM. In experiment [2], the K aff was determined as 80000 M⁻¹.
The corresponding values for `COc1ccc2c(c1)c1c(NCCCN3CCCC3)ncc(C)c1n2C` are 0.5 µM and 300000 M⁻¹.
For `CCN(CC)CCCNc1ncc(C)c2c1c1cc(OC)ccc1n2C`, the T/C entry in experiment [3] was “Toxic”; in [4] (route intraperitoneal) it was 115%; in experiment [5], 125%; in [6] (route intraperitoneal) it was 107%; in [7] (route intraperitoneal) it was 115%. Moreover, in experiment [1], the IC50 was 0.1 µM. The K aff in experiment [2] was found to be 250000 M⁻¹.
With `CCN(CC)CCCNc1[nH]cc(C)c2nc3ccccc3c1-2.O=C(O)/C=C\C(=O)O.O=C(O)/C=C\C(=O)O`, the IC50 in [1] stood at 0.22 µM. In addition, the T/C in experiment [8] came to 175%; in experiment [7] (route intraperitoneal) it was 130%. Further, the K aff in experiment [2] worked out at 150000 M⁻¹.
As for `Cc1c[nH]c(NCCCN(C)C)c2c3ccccc3nc1-2`, the T/C entry in [9] was “Toxic”; in experiment [7] (route intraperitoneal) it was 129%. Moreover, the IC50 in [1] turned out to be 0.16 µM. For the same molecule, in experiment [2], the K aff was found to be 130000 M⁻¹.
As to `Cc1cnc(NCC(C)CN(C)C)c2c3cc(O)ccc3n(C)c12` (configuration not stated), the IC50 in experiment [1] was determined as 0.01 µM. Also, the K aff in experiment [2] turned out to be 140000 M⁻¹.
As for `CCNCCCNc1[nH]cc(C)c2nc3ccc(OC)cc3c1-2`, the T/C entry in [10] was “Toxic”; in experiment [5] it was 107%; in [6] (route intraperitoneal), 119%; in [7] (route intraperitoneal) it was 119%. In addition, the IC50 in experiment [1] was 1.2 µM. The K aff in experiment [2] worked out at 220000 M⁻¹.
Consider `CCN(CC)CCCNc1[nH]cc(C)c2nc3ccc(OC)cc3c1-2`, for which the T/C entry is “Toxic” in [3], 176% in [4] (route intraperitoneal), 149% in experiment [5] and 147% in experiment [11]. In addition, the IC50 in [1] was determined as 0.3 µM. In addition, the K aff in experiment [2] worked out at 220000 M⁻¹.
On to `COc1ccc2c(c1)c1c(NCC(C)CN(C)C)ncc(C)c1n2C` (configuration not stated), for which the IC50 in [1] came out at 1 µM. Moreover, the K aff in experiment [2] stood at 150000 M⁻¹.
As to `CCN(CC)CC(O)CNc1ncc(C)c2c1c1cc(O)ccc1n2C` (configuration not stated), in experiment [1], the IC50 was 0.06 µM. Also, the K aff in experiment [2] stood at 230000 M⁻¹. In experiment [6], the T/C entry is “inactive”. Besides, in experiment [7], the T/C result is “Toxic”.
Take `Cc1cnc(NCCCN2CCCC2)c2c3cc(O)ccc3n(C)c12`: the IC50 in [1] was 0.05 µM. For the same molecule, the K aff in experiment [2] stood at 370000 M⁻¹.
For `CCN(CC)CCCCNc1ncc(C)c2c1c1cc(O)ccc1n2C` the same measures were 0.31 µM and 350000 M⁻¹.
On to `Cc1cnc(NCCCN(C)C)c2c3ccccc3n(C)c12`, for which the T/C was 131% in [12], “Toxic” in [9], 114% in [13] and 107% in experiment [14]. In addition, in experiment [1], the IC50 was 0.35 µM. Further, the K aff in experiment [2] worked out at 150000 M⁻¹.
In the case of `CCN(CC)CCCCNc1ncc(C)c2c1c1cc(OC)ccc1n2C`, the IC50 in [1] is 1.3 µM. Also, the K aff in [2] was 460000 M⁻¹.
Turning to `COc1ccc2c(c1)c1c(NCCCN(C)C)ncc(C)c1n2C`, the T/C result in [4] is “Toxic”; in [5], 150%; in [6] (route intraperitoneal), 134%; in experiment [7] (route intraperitoneal), 160%. Further, the IC50 in experiment [1] was found to be 0.13 µM. In addition, the K aff in experiment [2] was 360000 M⁻¹.
